Results as given in paper PMC11659308 (Communications Chemistry, 2024).
Peptide text beside a SMILES is read from it.

How the values were obtained:
[1] = estimated; cited from earlier work
[2] = Asn-Gly isomerisation kinetics followed by time-dependent 1D 1H-NMR; assay type: physicochemical; conditions: for k2 (Suc→β-Asp) / k3 (Suc→α-Asp) / t1/2, half-life of the Asn species: 1H-NMR time course, 50 mM Na2HPO4 buffer; for k2 (Suc→β-Asp) / k3 (Suc→α-Asp): COPASI fit; for t1/2, half-life of the Asn species: chemical stability
Method in brief: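 Acetylated Asn-Gly-Xxx-Ala amide tetrapeptide (~1 mg) in 50 mM (final) Na2HPO4 with D2O and DSS/NaN3. pH set with 0.1 M HCl/NaOH. Heated samples sonicated 1 min. 1D 1H spectra at 5–120 min and beyond, until reactant fell below ~10%. COSY/TOCSY assignment. Relative integrals fitted to Asn→Suc (irreversible), Suc⇌β-Asp and Suc⇌α-Asp kinetic model.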

[3] = native versus reduced and unfolded forms; cited from earlier work

In the case of `CNC(C)=O` [N-methylacetamide], the “pKa, deprotonation of the amide group” value [1] is given as 18.

In the case of `CC(=O)N[C@@H](CC(N)=O)C(=O)NCC(=O)N[C@@H](CCCCN)C(=O)N[C@@H](C)C(N)=O` [-NGKA-] (Ac-NGKA-NH2), the “k2 (Suc→β-Asp)” value ([2]; pH 7.4, 28 °C) is reported as 0.334 h⁻¹, the “k3 (Suc→α-Asp)” value ([2]; pH 7.4, 28 °C) is reported as 0.174 h⁻¹ and the “k2 (Suc→β-Asp)” value ([2]; pH 7.4, 37 °C) is reported as 0.643 h⁻¹. For the same molecule, the “k3 (Suc→α-Asp)” value ([2]; pH 7.4, 37 °C) was 0.255 h⁻¹, the “k2 (Suc→β-Asp)” value ([2]; pH 7.4, 46 °C) was 2.30 h⁻¹ and the “k3 (Suc→α-Asp)” value ([2]; pH 7.4, 46 °C) was 1.150 h⁻¹. For the same molecule, the “k2 (Suc→β-Asp)” value ([2]; pH 7.4, 55 °C) was 4.00 h⁻¹, the “k3 (Suc→α-Asp)” value ([2]; pH 7.4, 55 °C) was 0.134 h⁻¹ and the “t1/2, half-life of the Asn species” value ([2]; pH 7.4, 28 °C) was 76.6 h. For the same molecule, the “t1/2, half-life of the Asn species” value ([2]; pH 7.4, 37 °C) was 19.1 h, the “t1/2, half-life of the Asn species” value ([2]; pH 7.4, 46 °C) was 9.4 h and the “t1/2, half-life of the Asn species” value ([2]; pH 7.4, 55 °C) was 3.0 h. The “activation Gibbs free energy of the rate-determining initial step (succinimide formation), ∆G‡(1)” value ([2]; pH 7.4, Arrhenius, slope of ln k1 vs 1/T (28-55 °C)) was 20.9 kcal/mol and the “change in Gibbs free energy of the β-Asp formation step, ∆G‡(2)” value ([2]; pH 7.4, Arrhenius, slope of ln k2 vs 1/T (28-55 °C)) was 20.5 kcal/mol.

B1: native ribonuclease A: native ribonuclease A, compared with its reduced and unfolded forms (protein, UniProt P61823 27-150, looked up)
Ribonuclease pancreatic: KETAAAKFERQHMDSSTSAASSSNYCNQMMKSRNLTKDRCKPVNTFVHESLADVQAVCSQKNVACKNGQTNCYQSYSTMSITDCRETGSSKYPNCAYKTTQANKHIIVACEGNPYVPVHFDASV
In the case of B1, the “times less prone to asparagine isomerisation than its reduced and unfolded forms” value [3] is given as ~ 30 times.
